{
  "source": "paper PMC8883152",
  "about": "(Translational Vision Science & Technology, 2022)",
  "format_in_all_cases": "in vivo, C57BL/6 mice",
  "key": {"[1]": {"tested_on": "Dex-induced OHT mouse model", "experiment": "IOP in dexamethasone-induced ocular hypertension mouse model", "details": "HL3501 0.04% BID, latanoprost 0.005% QD, or both", "how_it_was_run": "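IOP was read with a rebound tonometer on days 0, 1, 3, 5, 7, 10, 14, 17 and 21 in male C57BL/6 mice. Ocular hypertension was pre-induced by 0.1% dexamethasone (20 µL/eye, three times daily, 2 weeks; maintained throughout). Drops were test compound 0.04% BID, latanoprost 0.005% QD, or both 5 min apart, for 21 days. Groups had 8–10 mice. Basal IOP was taken before dexamethasone.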"}, "[2]": {"tested_on": "Dex-induced OHT mouse model", "experiment": "Electroretinography", "details": "day 21, compared with vehicle-treated group", "how_it_was_run": "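Male C57BL/6 mice (11 weeks) received 0.1% dexamethasone eye drops (20 µL/eye) in both eyes three times daily for 2 weeks, continued through dosing. Test compound (0.04% BID), latanoprost (0.005% QD) or both were then given topically for 21 days, doses 5 min apart. ERG was run on both eyes of dark-adapted anaesthetised mice on days 0 and 21. A single white 0.3 log cd·s/m2 flash was used, and b-wave amplitude was measured.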"}, "[3]": {"tested_on": "fibronectin and α-SMA expression in the TM", "details": "after 21 days treatment", "how_it_was_run": "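Eye sections from dexamethasone-induced hypertensive C57BL/6 mice (21 days of topical dosing) were used. Sections were incubated overnight at room temperature with fibronectin and α-SMA antibodies (1:200) and washed in 0.1 M PBST. Fluorescent secondary antibodies (1:500) were applied for 1 h. Sections were DAPI-counterstained and imaged by fluorescence microscopy focused on the trabecular meshwork.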"}, "RGCs": {"tested_on": "RGCs", "experiment": "Hematoxylin and eosin staining of retinal sections", "details": "after 21 days treatment, H&E retinal cross-sections", "how_it_was_run": "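In dexamethasone-induced hypertensive C57BL/6 mice treated topically for 21 days, eyes were enucleated after euthanasia and fixed in 10% formalin for 24 h. They were paraffin-embedded and sectioned. Retinal sections were stained with hematoxylin (0.1% plus 10% ammonium) for 3–5 min, then 1% eosin Y for 1 min. Slides were dehydrated through ethanol and xylene and scanned to assess RGCs.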"}, "[4]": {"tested_on": "MMP-2/TIMP-2 and MMP-9/TIMP-1 ratios", "details": "retinal extracts, normalized to α-tubulin", "how_it_was_run": "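Three mice per group were used (dexamethasone-induced hypertension, 21 days of topical dosing). Retinas were homogenised in RIPA buffer (pH 8.0) and centrifuged at 14,000g for 30 min at 4°C. Protein (10 µg/lane) was run on 10% SDS-PAGE and blotted. Membranes were probed overnight at room temperature for MMP-2, MMP-9, TIMP-1 and TIMP-2. Bands were detected by ECL densitometry and normalised to α-tubulin, and MMP-2/TIMP-2 and MMP-9/TIMP-1 ratios were calculated.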"}},
  "data": [
    {"smiles": "CC(C)OC(=O)CCC/C=C\\C[C@@H]1[C@@H](CC[C@@H](O)CCc2ccccc2)[C@H](O)C[C@@H]1O", "note": "[Latanoprost, latanoprost]", "values": [
      {"measurement": "IOP effect over 3 weeks in Dex-induced OHT mouse model (in words)", "setting": "[1]", "result": "consistent IOP-lowering effect"},
      {"measurement": "b-wave values on day 21 (in words)", "setting": "[2]", "result": "did not decrease as much"},
      {"measurement": "Fibronectin and α-SMA expression in the TM compared with vehicle (in words)", "setting": "[3]", "result": "suppressed"},
      {"measurement": "RGC loss (in words)", "setting": "RGCs", "result": "less affected by RGC loss"},
      {"measurement": "MMP-2/TIMP-2 ratio (in words)", "setting": "[4]", "result": "increased"},
      {"measurement": "MMP-9/TIMP-1 ratio (in words)", "setting": "[4]", "result": "increased"}
    ]}
  ]
}
